One assay relates to Canavalia ensiformis. The assay can be described thus: Inhibition of jack bean alpha-mannosidase at 2 mM after 10 to 30 mins by spectrophotometric analysis. The method, boiled down: (§1)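 Enzyme added to substrate with or without inhibitor in phosphate buffer (phosphate–citrate for α-/β-mannosidase and amyloglucosidase) at each enzyme's optimal pH; 10–30 min at 37 °C (55 °C amyloglucosidase), aiming at 10–20% conversion. Stopped with 1 M Na₂CO₃, A405; trehalase stopped by heating, GLC-Trinder added, A492. Ki from Lineweaver–Burk and double-reciprocal analysis, substrate near Km.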

In assay [1] the target is T1, Lysosomal acid glucosylceramidase (Homo sapiens) (UniProt P04062).
T1 sequence (whole entry): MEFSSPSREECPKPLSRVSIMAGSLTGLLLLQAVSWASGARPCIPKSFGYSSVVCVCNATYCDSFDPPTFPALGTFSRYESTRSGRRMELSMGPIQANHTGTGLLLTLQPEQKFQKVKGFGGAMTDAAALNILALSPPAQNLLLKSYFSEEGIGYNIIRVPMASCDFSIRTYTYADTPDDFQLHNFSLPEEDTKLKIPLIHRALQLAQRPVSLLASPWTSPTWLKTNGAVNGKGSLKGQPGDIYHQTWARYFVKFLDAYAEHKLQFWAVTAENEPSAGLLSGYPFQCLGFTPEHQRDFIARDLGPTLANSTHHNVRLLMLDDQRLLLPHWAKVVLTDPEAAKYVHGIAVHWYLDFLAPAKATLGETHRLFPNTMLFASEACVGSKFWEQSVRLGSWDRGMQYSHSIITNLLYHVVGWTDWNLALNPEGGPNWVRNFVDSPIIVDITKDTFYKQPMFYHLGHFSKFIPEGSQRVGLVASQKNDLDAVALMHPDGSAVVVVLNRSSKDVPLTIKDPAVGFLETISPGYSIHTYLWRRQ
Nature of the assay: Inhibition of human beta-glucocerebrosidase at 100 uM relative to control. To be noted: values are per cent of control.

Another assay is filed under the species Homo sapiens. Nature of the assay: Inhibition of alpha galactosidase in human fibroblast lysate using 4-methylumbelliferyl beta-D-glycopyranoside as substrate by fluorimetric analysis. The essentials: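 Normal skin fibroblasts scraped into ice-cold 0.1% Triton X-100 in water, spun 6000 rpm 15 min at 4 °C, protein quantified. Lysate incubated at 37 °C with the corresponding 4-methylumbelliferyl glycopyranoside in 0.1 M citrate buffer pH 4, without or with increasing inhibitor concentrations. Released 4-methylumbelliferone read fluorimetrically (ex 340, em 460 nm). Points are the mean of triplicates.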

The nature of assay [2]: Competitive inhibition of bovine beta-glucosidase isolated from liver after 10 to 30 mins by Lineweaver-Burk plot analysis. Set-up: species or system Bos taurus. The method, boiled down: as §1

Activity calls are given as the source filed them. The rule behind the calls is not given here.

The source of these data is ChEMBL document CHEMBL2163203, “Conformationally-locked N-glycosides with selective β-glucosidase inhibitory activity: identification of a new non-iminosugar-type pharmacological chaperone for Gaucher disease” (J Med Chem, 2012).

The residual activity is the activity still measured, relative to the control. A low value points to little activity left. The term Ki denotes a dissociation constant, usually derived from enzyme kinetics or from competition with a known ligand. Higher therefore signals weaker binding.

With `OCCCCCCCCCCCCCCCCSC1=N[C@H]2O[C@H](CO)[C@@H](O)[C@H](O)[C@H]2O1`, the inhibition entry in the assay on Canavalia ensiformis and in the assay listed under Homo sapiens was “inactive” each time. Also, the residual activity in assay [1] was 36%. The compound also displayed a Ki in assay [2] of 12 µM.
